Assay [1] addresses T1, Adenosine receptor A1 (Rattus norvegicus, UniProt P25099).
T1 sequence (P25099 whole entry): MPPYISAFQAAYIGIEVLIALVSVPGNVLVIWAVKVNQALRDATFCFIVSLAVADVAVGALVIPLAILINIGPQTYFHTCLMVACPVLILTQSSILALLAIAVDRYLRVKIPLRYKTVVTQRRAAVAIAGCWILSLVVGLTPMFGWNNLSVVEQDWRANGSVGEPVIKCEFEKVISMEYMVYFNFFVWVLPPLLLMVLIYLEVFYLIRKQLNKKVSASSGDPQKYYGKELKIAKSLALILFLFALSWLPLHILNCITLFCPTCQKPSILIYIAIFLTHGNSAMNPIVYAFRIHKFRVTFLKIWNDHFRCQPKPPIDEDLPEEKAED
Kind of assay: Inhibition of [3H]CCPA binding to adenosine A1 receptor. Put shortly:
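Radioligand competition assay; rat brain cortical membranes as the receptor source.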

For assay [2], the target named is T2, Adenosine receptor A2b (Homo sapiens, UniProt P29275).
T2 sequence (P29275 whole entry): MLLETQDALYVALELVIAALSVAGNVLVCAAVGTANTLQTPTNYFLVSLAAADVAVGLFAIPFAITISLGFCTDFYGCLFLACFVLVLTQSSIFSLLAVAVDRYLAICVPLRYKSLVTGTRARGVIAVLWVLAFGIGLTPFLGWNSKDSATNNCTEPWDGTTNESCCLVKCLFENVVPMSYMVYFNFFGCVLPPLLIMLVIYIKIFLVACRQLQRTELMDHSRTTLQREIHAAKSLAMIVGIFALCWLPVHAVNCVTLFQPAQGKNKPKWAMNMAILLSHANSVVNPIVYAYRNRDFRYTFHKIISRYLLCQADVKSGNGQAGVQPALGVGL
Kind of assay: Inhibition of [3H]PSB-298 binding to adenosine A2b receptor.

In assay [3] the target is T3, Adenosine receptor A2a (Rattus norvegicus, UniProt P30543). Nature of the assay: Inhibition of [3H]MSX-2 binding to adenosine A2a receptor.
T3 sequence (P30543 whole entry): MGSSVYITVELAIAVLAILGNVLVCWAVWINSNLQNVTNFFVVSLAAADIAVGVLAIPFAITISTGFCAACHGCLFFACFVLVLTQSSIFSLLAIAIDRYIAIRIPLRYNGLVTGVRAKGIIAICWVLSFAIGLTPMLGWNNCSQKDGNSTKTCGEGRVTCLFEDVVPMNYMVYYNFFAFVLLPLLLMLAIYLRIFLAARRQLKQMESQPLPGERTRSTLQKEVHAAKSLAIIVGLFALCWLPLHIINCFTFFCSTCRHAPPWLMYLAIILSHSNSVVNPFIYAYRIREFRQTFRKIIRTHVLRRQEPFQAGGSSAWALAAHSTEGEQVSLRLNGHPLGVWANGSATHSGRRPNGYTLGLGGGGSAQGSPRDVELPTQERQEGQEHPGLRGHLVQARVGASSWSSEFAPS
A further assay has as its target T4, Adenosine receptor A3 (Homo sapiens, UniProt P0DMS8).
T4 sequence (P0DMS8 whole entry): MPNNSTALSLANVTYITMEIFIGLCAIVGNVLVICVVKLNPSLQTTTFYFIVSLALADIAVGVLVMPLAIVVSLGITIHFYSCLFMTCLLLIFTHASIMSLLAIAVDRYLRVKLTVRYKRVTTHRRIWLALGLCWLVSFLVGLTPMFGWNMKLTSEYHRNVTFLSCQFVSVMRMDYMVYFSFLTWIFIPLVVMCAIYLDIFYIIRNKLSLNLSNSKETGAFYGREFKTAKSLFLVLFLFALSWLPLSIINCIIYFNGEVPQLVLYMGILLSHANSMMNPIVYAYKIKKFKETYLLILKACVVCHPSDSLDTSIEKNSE
Kind of assay: Inhibition of [3H]PSB-11 binding to adenosine A3 receptor.

Assay [4] concerns the target T5, Adenosine receptor A2b (Homo sapiens) (UniProt P29275).
T5 sequence (whole entry): T2 sequence (P29275 whole entry)
Kind of assay: Percent inhibition of [3H]PSB-298 binding to adenosine A2b receptor at 10 uM. Put shortly:
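Radioligand competition assay; membranes from CHO cells stably expressing the human receptor. Percent inhibition of radioligand binding is reported at the stated test concentration.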

The target of assay [5] is T3, Adenosine receptor A2a. Kind of assay: Inhibition of [3H]NECA binding to adenosine A2a receptor. Put shortly: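 Competition binding on rat brain striatal membranes as the A2A source. Where no Ki was reached, percent inhibition of radioligand binding was reported at 1 or 10 µM test compound.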
Assay [6] concerns the target T1, Adenosine receptor A1. Kind of assay: Inhibition of [3H]R-PIA binding to adenosine A1 receptor. Put shortly:
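Competition binding on rat brain cortical membranes as the A1 source. Where no Ki was reached, percent inhibition of radioligand binding was reported at 1 or 10 µM test compound.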

In assay [7] the target is T6, Adenosine receptor A3 (Homo sapiens) (UniProt P0DMS8).
T6 sequence (whole entry): T4 sequence (P0DMS8 whole entry)
Nature of the assay: Percent inhibition of [3H]PSB-11 binding to adenosine A3 receptor at 10 uM. Put shortly: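 Radioligand competition assay; membranes from HEK cells stably expressing the human receptor. Percent inhibition of radioligand binding is reported at the stated test concentration.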

Assay [8] concerns the target T2, Adenosine receptor A2b. Nature of the assay: Inhibition of [3H]ZM-241380 binding to adenosine A2b receptor.

The values below come from ChEMBL document CHEMBL1142739, “Development of spin-labeled probes for adenosine receptors” (J Med Chem, 2005).

Bounds are passed on as bounds.

`CCCn1c(=O)c2nc(C3CCCC3)[nH]c2n(CC2=CC(C)(C)N([O])C2(C)C)c1=O`: the Ki on Adenosine receptor A1 [1] is 5.47 nM; on Adenosine receptor A2b [2] it was over 1000 nM; at Adenosine receptor A2a [3] it was 8780 nM; on Adenosine receptor A3, 1700 nM. The compound further registered an inhibition in assay [4] of 23%.

`CCCn1c(=O)c2[nH]c(C3CCCC3)nc2n(Cc2ccccc2)c1=O`: the inhibition constant Ki at Adenosine receptor A2a [5] amounted to 511 nM; at Adenosine receptor A3 it was 54.6 nM; on Adenosine receptor A1 [6] it was 8.7 nM.

`CCCn1c(=O)c2nc(C3CC(C)(C)N([O])C(C)(C)C3)[nH]c2n(CCC)c1=O`: the Ki on Adenosine receptor A1 [1] is 160 nM; on Adenosine receptor A2b [2], over 10000 nM; on Adenosine receptor A2a [3] it was 6750 nM; at Adenosine receptor A3, about 10000 nM.

On to `CCCn1c(=O)c2nc(C3=CC(C)(C)N([O])C3(C)C)[nH]c2n(CCC)c1=O`, for which the inhibitory constant (Ki) on Adenosine receptor A1 [1] is 8.23 nM; at Adenosine receptor A2b [2], 3100 nM; on Adenosine receptor A2a [3] it was 3800 nM; at Adenosine receptor A3, about 10000 nM. Besides, in [7], the inhibition came out at 47%.

In the case of `CCCCn1c(=O)[nH]c2[nH]c(-c3ccc(OCC(=O)Nc4ccc(CC(=O)O)cc4)cc3)nc2c1=O`, the inhibition constant Ki on Adenosine receptor A2b [8] was 5.3 nM; on Adenosine receptor A1 [1], 41 nM; at Adenosine receptor A2a [3], 479 nM; on Adenosine receptor A3 it was 676 nM.

As a reminder, the Ki is the dissociation constant of the complex between target and ligand, obtained from inhibition or displacement. Low readings indicate tighter binding, high ones weaker binding. For orientation: inhibition means the change of the read-out against control, counted positive when it falls. A lower inhibition goes with a weak effect.
